Shown are actives, neighbours in structure and some others; about 1.3% of the full set was active somewhere.
G6PDH counter = inhibits Leuconostoc G6PDH, flagging false hits in G6PDH-based assays | Purified L. mesenteroides G6PDH, diaphorase/resazurin coupled fluorescence, 45 min | inhibition, % at 5 µM | 200,000 compounds, 0.12% hits | AID 1020; in the data active means inhibition above about 50%
Diaphorase act = diaphorase activation or chemical reduction counter-screen. activation factor at 20 µM. AID 1229. Diaphorase/resazurin coupled assay, resorufin fluorescence, 16 min; active compounds read high; 1 = vehicle wells, 0 = NADH-free wells. 190,000 compounds, 0.005% hits;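 active means diaphorase activity raised at least twofold by the compound at 20 µM; inactive means activation factor below 2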
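Test system: Clostridium kluyveri diaphorase, purified enzyme. Buffer or medium: 50 mM HEPES pH 7.4 buffer plus MgCl2 and Tween 20. Also added: 0.114 mM NADH and 0.1 mM resazurin, final amounts. Dosing: compound 20 µM once, DMSO 1%. Schedule: 16 min enzyme reaction, ambient temperature. Detection: fluorescence of resorufin, 544 nm excitation, 590 nm emission.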
HKDC1 inhibitor = HKDC1 (human) hexokinase inhibition; Q2TB90; recombinant HKDC1, G6PDH/diaphorase resazurin coupled fluorescence; inhibition, % at 20 µM; 340,000 compounds, 0.16% hits; AID 493160;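 active means inhibition above about 35% when tested at 20 µM, limit read from the data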
Target sequence (Q2TB90 whole entry, looked up): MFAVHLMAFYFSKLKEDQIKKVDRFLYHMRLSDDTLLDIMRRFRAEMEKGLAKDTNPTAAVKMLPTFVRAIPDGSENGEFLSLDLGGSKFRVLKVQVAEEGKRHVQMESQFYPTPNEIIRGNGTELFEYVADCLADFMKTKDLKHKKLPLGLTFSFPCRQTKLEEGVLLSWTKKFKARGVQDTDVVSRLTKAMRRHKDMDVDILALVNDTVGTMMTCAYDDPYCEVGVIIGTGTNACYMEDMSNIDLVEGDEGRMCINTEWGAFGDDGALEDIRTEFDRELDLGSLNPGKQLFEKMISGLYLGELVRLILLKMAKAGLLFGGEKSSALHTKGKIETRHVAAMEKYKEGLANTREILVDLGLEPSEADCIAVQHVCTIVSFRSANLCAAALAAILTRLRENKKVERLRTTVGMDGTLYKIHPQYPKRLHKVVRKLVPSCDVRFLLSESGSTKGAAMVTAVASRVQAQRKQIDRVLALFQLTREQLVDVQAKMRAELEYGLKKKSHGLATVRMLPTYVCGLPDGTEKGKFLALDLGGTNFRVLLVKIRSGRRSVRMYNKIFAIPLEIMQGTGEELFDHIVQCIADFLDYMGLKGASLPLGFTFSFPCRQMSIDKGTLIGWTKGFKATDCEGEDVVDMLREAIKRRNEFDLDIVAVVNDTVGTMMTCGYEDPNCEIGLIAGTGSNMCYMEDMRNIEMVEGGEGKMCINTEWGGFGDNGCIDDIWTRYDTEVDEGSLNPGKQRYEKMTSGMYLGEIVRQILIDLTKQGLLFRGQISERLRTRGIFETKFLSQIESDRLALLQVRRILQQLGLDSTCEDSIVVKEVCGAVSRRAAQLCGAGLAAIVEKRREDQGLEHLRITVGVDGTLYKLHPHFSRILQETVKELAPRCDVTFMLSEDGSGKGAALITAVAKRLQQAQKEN
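Test system: Recombinant HKDC1 (HK5) hexokinase enzyme, produced in-house | Input: HKDC1 at 5 µg/mL | Buffer or medium: Tris pH 8.0 buffer with MgCl2, Tween-20, BSA, BME | Schedule: 90 min reaction incubation at room temperature, dark | Technique: Resazurin-to-resorufin fluorescence via G6PDH and diaphorase coupling, 525/613 nm | Controls: DMSO wells with and without enzyme mix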
PfGluPho inh = PfG6PD (Plasmodium falciparum) enzyme inhibition; PfGluPho enzyme, NADPH resazurin-diaphorase fluorescence; inhibition, % at 20 µM; 350,000 compounds, 0.78% hits;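 active means inhibition reaching at least a set limit at 20 µM in the primary screen, cut at about 59% in these data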
Diaph inh CS = inhibits diaphorase or chemically oxidizes, flagging diaphorase assay artifacts; diaphorase resazurin-to-resorufin fluorescence, NADH, 16 min; bacterial (C. kluyveri) enzyme, not human; inhibition, % at 20 µM; 190,000 compounds, 0.69% hits; AID 1217;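 active means primary screen inhibition at 20 µM above a set limit, cut at about 50% in these data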
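Assay system – diaphorase enzyme from Clostridium kluyveri · Amount – diaphorase 0.14 U/mL (working solution) · Times – reaction incubation of 16 min at room temperature · Controls – No-NADH positive control and DMSO neutral control · Signal – resorufin fluorescence 544/590 nm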
HKDC1 act conf = confirmation of human HKDC1 activators | shares compounds with HKDC1 inhibitor | recombinant HKDC1, G6PDH/diaphorase resazurin fluorescence; active compounds read low | inhibition, % at 20 µM | 740 compounds, 14% hits;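 active means inhibition at or below a set negative limit, negative inhibition meaning the enzyme was activated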
Large screens that a line does not name were inactive (follow-up assays come after a bar, where shown).

COc1ccccc1N(CC(=O)N/N=C/c1c(O)ccc2ccccc12)S(C)(=O)=O	none | HKDC1 act conf inactive
O=C(O)/C=C/c1ccc([N+](=O)[O-])o1	none
O=S(=O)(CCSc1nc2ccccc2s1)c1nc2ccccc2s1	HKDC1 inhibitor 39 | HKDC1 act conf inactive
COc1ccccc1S(=O)(=O)N(C)C[C@@H]1OCc2cnnn2CCCC(=O)N([C@@H](C)CO)C[C@H]1C	none (no result: G6PDH counter, Diaphorase act, HKDC1 inhibitor, Diaph inh CS)
C#CCOCCOCCOCCNc1nc(N2CCN(C(=O)CCCCCCCCCCNC(=O)[C@H](CCCCN)n3cc(CCCC(=O)O)nn3)CC2)nc(N2CCN(C(=O)CCCCCCCCCCNC(=O)[C@H](CCCN=C(N)N)n3cc(C[C@@H](C)CC)nn3)CC2)n1	none (no result: G6PDH counter, Diaphorase act, Diaph inh CS)
COc1cc2[nH]c(=S)nc(NCC3CCCO3)c2cc1OC (stereo not drawn)	none
COc1ccc(CCNC(=O)c2cccc(S(=O)(=O)N3CCc4ccccc4C3)c2)cc1	none (no result: G6PDH counter, Diaphorase act, Diaph inh CS)
c1ccc(C[n+]2csc3ccccc32)cc1	PfGluPho inh 62
Nc1sc2c(c1C(=O)NC1CCS(=O)(=O)C1)CCCC2 (stereo not drawn)	PfGluPho inh 62
COc1ccc(-n2c(N)c(C(=O)NCc3ccco3)c3nc4ccccc4nc32)cc1OC	none
CCN1CCc2nc(N)sc2C1	PfGluPho inh 62
O=C(Oc1nsnc1N1CCOCC1)N(c1ccccc1)c1ccccc1	none
COc1ccc(-c2noc(CSc3nc(N)cc(=O)[nH]3)n2)cc1	none (no result: G6PDH counter, Diaphorase act, Diaph inh CS)
Cc1cccc(N=Cc2cc3c(cc2[N+](=O)[O-])OCO3)c1	Diaph inh CS 61
O=C(O)c1ccccc1NS(=O)(=O)c1ccc(N/N=C/c2cccc(O)c2O)c([N+](=O)[O-])c1	HKDC1 inhibitor 36 (no result: G6PDH counter, Diaphorase act, Diaph inh CS) | HKDC1 act conf inactive
Cc1ccccc1N=C1NN=C(c2ccccc2F)CS1	none | HKDC1 act conf -40
COc1cc2[nH]c(=S)nc(NC3CCCCCC3)c2cc1OC	Diaph inh CS 75
CCO[C@@H]1OC(C(=O)Nc2ccccc2)=C[C@H](c2ccccc2)[C@H]1CCCO	none
CC(C)(C)OC(=O)C[C@H]1C/C=C\C[C@H](CC(=O)N[C@H](CO)Cc2ccccc2)C(=O)N[C@@H](Cc2ccccc2)COC1=O	none (no result: G6PDH counter, Diaphorase act, Diaph inh CS)
OC(CNC1CCCCC1)CON=C1CCSc2c(Cl)cccc21 (stereo not drawn)	none (no result: G6PDH counter, Diaphorase act, HKDC1 inhibitor, Diaph inh CS)
CN(C)CCC1(C2=CCCC2)CC/C(=C/c2ccc(Cl)cc2)C1=O (stereo not drawn)	none (no result: G6PDH counter, Diaphorase act, Diaph inh CS)
Cc1cc([N+](=O)[O-])nn1CC(=O)NNC(=S)Nc1ccc([N+](=O)[O-])cc1	Diaph inh CS 62
COC(=O)c1ccc(N2NC(=O)/C(=C/c3ccc(-c4ccc(Cl)c(C(=O)O)c4)o3)C2=O)cc1	Diaph inh CS 74
Oc1ccc(N2CCN(c3ncnc4sc5c(c34)CCC5)CC2)cc1	PfGluPho inh 62
CCC(=O)N(CC)C1=C(O)c2ccccc2C(=O)C1=O	G6PDH counter 52
O=[N+]([O-])c1ccccc1N/N=C1\CC2CC=CC12 (stereo not drawn)	Diaph inh CS 61
CCc1cc(C(=O)NCC2CCCO2)sc1C (stereo not drawn)	none (no result: G6PDH counter, Diaphorase act, Diaph inh CS)
Cc1cc(O)c(N=Cc2cc3c(cc2[N+](=O)[O-])OCO3)cc1C	none (no result: G6PDH counter, Diaphorase act, Diaph inh CS)
O=C1C=C(c2ccccc2Oc2ccccc2)C[C@@H](c2ccc(F)cc2)C1	none (no result: G6PDH counter, Diaphorase act, HKDC1 inhibitor, Diaph inh CS)
COc1ccc(-n2c(N)c(C(=O)NCc3ccco3)c3nc4ccccc4nc32)cc1	Diaph inh CS 54
O=[N+]([O-])c1ccc(/C=N/N=C/c2ccc([N+](=O)[O-])o2)o1	PfGluPho inh 60
COc1ccc(NC(=O)CN2C(=O)NC3(CCCc4ccccc43)C2=O)c(OC)c1 (stereo not drawn)	none (no result: G6PDH counter, Diaphorase act, Diaph inh CS)
O=C(Nc1ccc(N2CCOCC2)c(Cl)c1)c1cc2ccccc2o1	PfGluPho inh 126
CC(CC(=O)Nc1ccc(Cl)c(S(=O)(=O)N2CCOCC2)c1)c1ccccc1 (stereo not drawn)	none (no result: G6PDH counter, Diaphorase act, Diaph inh CS)
NC(=O)c1c(N)sc2c1CCCC2	none
CCn1c(=O)n(CC)c2cc(N3CCCC3)c(NC(=O)c3ccccc3OC)cc21	none (no result: G6PDH counter, Diaphorase act, Diaph inh CS) | HKDC1 act conf inactive
O=C1Nc2ccccc2N2CCCC12 (stereo not drawn)	Diaph inh CS 60 (no result: HKDC1 inhibitor, PfGluPho inh)
COC(=O)c1cc(=O)n(Cc2ccc(OC)cc2)c(=NCc2ccc(OC)cc2)s1	none | HKDC1 act conf inactive
C=C(C)COC(=O)C1CC2OC2CC1C(=O)OCC(=C)C (stereo not drawn)	none (no result: G6PDH counter, Diaphorase act, Diaph inh CS)
C=CCN(c1ccccc1OC)S(=O)(=O)c1cccc(C(=O)NCC(c2ccc(OC)cc2)N2CCCC2)c1 (stereo not drawn)	none (no result: G6PDH counter, Diaphorase act, Diaph inh CS)
OCCN1CCN(c2ncnc3sc4c(c23)CCCC4)CC1	none (no result: G6PDH counter, Diaphorase act, Diaph inh CS)

High-throughput results from PubChem.
